Calls of active or inactive are those of the source. The calls are words filed in the database; no cut-off is given here.

The target of assay [1] is Heat shock protein HSP 90-beta (Homo sapiens) (UniProt P08238). Put plainly: Inhibition of HSP90-mediated antiapoptotic activity in human NCI-H187 cells assessed as mitochondrial membrane depolarization at 5 uM after 72 hrs by JC-1 staining-based flow cytometry. The format is cell-based. The procedure, abridged:
(§1)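 SCLC cells treated for 72 h with graded doses. Mitochondrial membrane potential read by flow cytometry after JC-1 staining, with green-only emission indicating depolarization. Sub-G1 DNA content read after propidium iodide staining. CCCP used as positive control. n = 3 repeat experiments.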
A general note: Flow cytometry measures light scatter and fluorescence of single cells or particles in a stream.

The target is the same in assay [2]. The assay can be described thus: Inhibition of HSP90-mediated antiapoptotic activity in human NCI-H69 cells assessed as mitochondrial membrane depolarization at 5 uM after 72 hrs by JC-1 staining-based flow cytometry. The format is cell-based. In a few lines: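 Mitochondrial membrane potential was measured by JC-1 staining and flow cytometry. Depolarization was scored as a shift to cells emitting only green fluorescence. The mitochondrial uncoupler CCCP served as positive control.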

The target is the same in assay [3]. Put plainly: Inhibition of HSP90-mediated antiapoptotic activity in human NCI-H526 cells assessed as increase in caspase-3 activity at 10 uM after 72 hrs by fluorescence assay in presence of caspase-9 inhibitor Z-LEHD-FMK. The format is cell-based. In a few lines:
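NCI-H526 cells pretreated with Z-LEHD-FMK (100 µM), then exposed to 10 µM for 72 h. Caspase-3 activation read by Z-DEVD-R110 fluorescence. Caspase-3 and PARP cleavage read by western blot. n = 3.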

Assay [4] shares this target. Put plainly: Inhibition of HSP90-mediated antiapoptotic activity in human SKBR3 cells assessed as induction of caspase-3 cleavage at 50 uM after 24 hrs by Western blot analysis. The format is cell-based. Conditions: SK-BR-3. In a few lines: (§2)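 SKBr3 cells at 60–70% confluence were exposed to drug or DMSO vehicle. Lysis was in 50 mM Tris pH 7.4, 150 mM NaCl, 1% NP-40, with protein measured by BCA. Lysates of 20–100 µg were run on SDS-PAGE, blotted to nitrocellulose, probed with primary antibodies and detected with a peroxidase-conjugated secondary (1:5,000). Loading was checked with β-actin or PI(3)K p85.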
(In general: Immunoblotting shows a protein as a band on a membrane.)

The target is the same in assay [5]. The assay can be described thus: Inhibition of HSP90-mediated antiapoptotic activity in human MCF7 cells assessed as induction of caspase-9 cleavage at 400 uM after 24 hrs by Western blot analysis. It counts as cell-based.
Assay [6] has the same target. The assay can be described thus: Inhibition of HSP90-mediated antiapoptotic activity in human NCI-N417 cells assessed as subG1 accumulation at 2.5 uM after 72 hrs by propidium iodide staining-based flow cytometry. It counts as cell-based. Conditions: NCI-H417. In a few lines: (§3)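 Asynchronously growing cells were treated with compound, stained with propidium iodide and analysed by flow cytometry. The read-out was the percentage of cells with sub-G1 DNA content.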

The target is the same in assay [7]. The assay can be described thus: Inhibition of HSP90-mediated antiapoptotic activity in human SKBR3 cells assessed as induction of cell growth arrest at 50 uM after 24 hrs by propidium iodide staining-based flow cytometry. Conditions: SK-BR-3.
Assay [8] has the same target. The assay can be described thus: Inhibition of HSP90-mediated antiapoptotic activity in human SKBR3 cells assessed as induction of caspase-9 cleavage at 400 uM after 24 hrs by Western blot analysis. The format is cell-based. Conditions: SK-BR-3. In a few lines:
as §2

Assay [9] has the same target. Put plainly: Inhibition of HSP90-mediated antiapoptotic activity in human SKBR3 cells assessed as induction of cell growth arrest at 100 uM after 24 hrs by propidium iodide staining-based flow cytometry. Conditions: SK-BR-3.
For assay [10] the target is unchanged. Put plainly: Inhibition of HSP90-mediated antiapoptotic activity in human NCI-H69 cells assessed as increase in apoptotic cell population at 0.2 to 1 uM after 72 hrs by FACS analysis relative to control. It counts as cell-based.
Assay [11] has the same target. Put plainly: Inhibition of HSP90-mediated antiapoptotic activity in human NCI-H526 cells assessed as subG1 accumulation at 25 uM after 72 hrs by propidium iodide staining-based flow cytometry. It counts as cell-based. The procedure, abridged:
as §1

Assay [12] shares this target. Put plainly: Inhibition of HSP90-mediated antiapoptotic activity in human NCI-H187 cells assessed as subG1 accumulation at 5 uM after 72 hrs by propidium iodide staining-based flow cytometry. The format is cell-based. The procedure, abridged:
as §1

Assay [13] has the same target. The assay can be described thus: Inhibition of HSP90-mediated antiapoptotic activity in human NCI-H187 cells assessed as subG1 accumulation at 2.5 uM after 72 hrs by propidium iodide staining-based flow cytometry. It counts as cell-based. The procedure, abridged:
as §1

The subject of assay [14] is SK-BR-3. Put plainly: Inhibition of HSP70-mediated antiapoptotic activity in human SKBR3 cells assessed as induction of cell growth arrest after 72 hrs by propidium iodide staining-based flow cytometry.
The target of assay [15] is Heat shock protein HSP 90-beta (Homo sapiens) (UniProt P08238). Put plainly: Effect on HSP90-mediated Bcl-XL expression in human NCI-H526 cells at 25 uM after 24 hrs by Western blot analysis. It counts as cell-based. In a few lines:
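NCI-H526 cells were exposed for 24 h to drug or DMSO vehicle. Lysates were made in 50 mM Tris pH 7.4, 150 mM NaCl, 1% NP-40 and quantified by BCA. Western blot used 20–100 µg protein per lane, with β-actin as loading control.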

The subject of a further assay is NCI-H526. Put plainly: Inhibition of HSP70-mediated antiapoptotic activity in human NCI-H526 cells assessed as induction of caspase-3 cleavage after 24 hrs by Western blot analysis. The format is cell-based. In a few lines:
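NCI-H526 cells were treated for 24 h. PARP and caspase-3 cleavage were read by western blot of lysates in Tris/NaCl/NP-40 buffer. Apaf-1 complexes were immunoprecipitated with Apaf-1 antibody, using control IgG, then blotted.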

Assay [16] has as its target Heat shock protein HSP 90-beta (Homo sapiens) (UniProt P08238). Put plainly: Inhibition of HSP90-mediated antiapoptotic activity in human NCI-H526 cells assessed as induction of Akt degradation at 20 uM after 24 hrs by Western blot analysis. It counts as cell-based.
Assay [17] has as its system SK-BR-3. Put plainly: Inhibition of HSP70-mediated antiapoptotic activity in human SKBR3 cells assessed as release of Apaf-1 from chaperon complex after 24 hrs by Western blot analysis. The format is cell-based. In a few lines:
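SKBr3 cells were treated for 24 h. Lysates were probed by western blot for caspase-3 and PARP cleavage. Apaf-1 complexes were pulled down with Apaf-1 antibody (with control IgG) and immunoblotted.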

Assay [18] addresses Heat shock protein HSP 90-beta (Homo sapiens) (UniProt P08238). The assay can be described thus: Inhibition of HSP90-mediated antiapoptotic activity in human MCF7 cells assessed as induction of PARP cleavage at 400 uM after 24 hrs by Western blot analysis. The format is cell-based.
Assay [19] has the same target. Put plainly: Inhibition of HSP90-mediated antiapoptotic activity in human SKBR3 cells assessed as induction of PARP cleavage at 20 uM after 24 hrs by Western blot analysis. The format is cell-based. Conditions: SK-BR-3. The procedure, abridged: as §2
For assay [20] the target is unchanged. The assay can be described thus: Inhibition of HSP90-mediated antiapoptotic activity in human NCI-H526 cells assessed as mitochondrial membrane depolarization at 10 uM after 72 hrs by JC-1 staining-based flow cytometry in presence of broad-spectrum caspase inhibitor Boc-D-FMK. The format is cell-based. The procedure, abridged:
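NCI-H526 cells pretreated for 3 h with Boc-D-FMK (100 µM), then exposed to 10 µM for 72 h. Flow cytometry after JC-1 staining for mitochondrial potential and after propidium iodide staining for DNA content. n = 3.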

For assay [21] the target is unchanged. The assay can be described thus: Inhibition of HSP90-mediated antiapoptotic activity in human NCI-H526 cells assessed as induction of PARP cleavage at 10 uM after 72 hrs by fluorescence assay in presence of caspase-9 inhibitor Z-LEHD-FMK. The format is cell-based.
The target is the same in assay [22]. Put plainly: Inhibition of HSP90-mediated antiapoptotic activity in human NCI-N417 cells assessed as subG1 accumulation at 25 uM after 72 hrs by propidium iodide staining-based flow cytometry. It counts as cell-based. Conditions: NCI-H417. The procedure, abridged: as §3
For assay [23] the target is unchanged. The assay can be described thus: Inhibition of HSP90-mediated antiapoptotic activity in human NCI-H526 cells assessed as increased association between caspase-9 and Apaf-1 at 20 uM after 1 hr by Western blot analysis.

Chain of Heat shock protein HSP 90-beta (Homo sapiens) (P08238 whole entry): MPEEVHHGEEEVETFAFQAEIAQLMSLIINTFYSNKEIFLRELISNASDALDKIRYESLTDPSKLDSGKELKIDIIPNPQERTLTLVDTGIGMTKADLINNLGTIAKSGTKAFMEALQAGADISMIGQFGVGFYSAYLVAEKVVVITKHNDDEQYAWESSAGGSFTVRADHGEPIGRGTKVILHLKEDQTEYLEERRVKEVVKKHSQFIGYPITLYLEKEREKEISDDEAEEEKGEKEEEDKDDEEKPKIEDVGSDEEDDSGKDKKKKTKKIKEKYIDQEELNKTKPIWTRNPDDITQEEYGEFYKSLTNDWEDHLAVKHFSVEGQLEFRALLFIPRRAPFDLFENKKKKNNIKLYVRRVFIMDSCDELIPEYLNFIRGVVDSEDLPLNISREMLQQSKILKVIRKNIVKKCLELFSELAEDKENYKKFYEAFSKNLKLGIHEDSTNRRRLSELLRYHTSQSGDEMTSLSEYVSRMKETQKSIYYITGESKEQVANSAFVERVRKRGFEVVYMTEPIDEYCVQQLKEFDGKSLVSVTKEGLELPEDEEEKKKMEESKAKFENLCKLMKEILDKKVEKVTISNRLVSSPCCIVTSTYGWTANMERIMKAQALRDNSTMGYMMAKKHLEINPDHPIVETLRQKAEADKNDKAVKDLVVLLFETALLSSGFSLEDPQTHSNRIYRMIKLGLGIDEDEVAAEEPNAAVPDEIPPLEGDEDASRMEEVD

In the case of `O=CN1CC/C(=C/c2ccc3c(c2)OCO3)C1=O`, the outcome in assay [1], in assay [2], in assay [3], in assay [4], in assay [5] and in assay [6] was inactive. Further, the result in assay [7], in [8], in assay [10], in assay [11], in assay [12] and in [13] was inactive. The outcome in assay [15], in assay [16], in assay [18], in assay [19], in [20] and in assay [21] was inactive. For the same compound, the result in [22] and in [23] was inactive. Also, in assay [9], the result was Active. Further, the inhibition entry in the assay with SK-BR-3 [14] is “Active”. Besides, the inhibition entry in the assay on NCI-H526 and in the assay with SK-BR-3 [17] was “inactive” in each case.
